Assay results: ChEMBL document CHEMBL4364256, “Design, synthesis and biological evaluation of antimicrobial diarylimine and -amine compounds targeting the interaction between the bacterial NusB and NusE proteins” (Eur J Med Chem, 2019)
Converted amounts (≈) assume the structure as drawn.

Tests used:
Staphylococcus aureus [1] = test: Antimicrobial activity against CA-methicillin-resistant Staphylococcus aureus W47 ST30 incubated for 20 hrs by microdilution method; assay type: functional; conditions: W47 ST30, 20 h
In short: (§1)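 MIC determined by microdilution following Clinical & Laboratory Standards Institute (CLSI) guidelines, read in µg/mL, against a panel of hospital- and community-acquired MRSA strains.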

Acinetobacter baumannii = test: Antimicrobial activity against Acinetobacter baumannii ATCC 19606 incubated for 20 hrs by microdilution method; assay type: functional; conditions: ATCC 19606 = CIP 70.34 = JCM 6841, 20 h
In short: (§2)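 Broth microdilution MIC testing done following CLSI guidelines.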

Staphylococcus aureus [2] = test: Antimicrobial activity against Staphylococcus aureus ST22 11B086169 incubated for 20 hrs by microdilution method; assay type: functional; conditions: ST22 11B086169, 20 h; in short: as §1
Bacillus subtilis = test: Inhibition of N-terminal LgBiT-fused Bacillus subtilis NusB expressed in Escherichia coli BL21(DE3)pLysS interaction with C- terminal SmBiT-fused Bacillus subtilis NusE expressed in Escherichia coli BL21(DE3)pLysS at 100 uM preincubated for 10 mins followed by NusE addition and measured after 10 mins by nano-glo luciferase assay relative to control
In short: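 NusB and NusE were mixed 1:1 at 1 µM in PBS, with compound at 100 µM. The read-out was percent inhibition of the NusB-NusE interaction.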

[3] = Therapeutic index, ratio of CC50 for human A549 cells to 1/2 times MIC for Staphylococcus aureus ATCC 25923; assay type: toxicity; conditions: read-out: TI
[4] = Cytotoxicity against human HaCaT cells assessed as reduction in cell viability after 48 to 72 hrs by MTT assay; assay type: cell-based
Streptococcus pneumoniae = test: Antimicrobial activity against Streptococcus pneumoniae ATCC 49619 incubated for 20 hrs by microdilution method; assay type: functional; conditions: ATCC 49619, 20 h; in short: as §2
Staphylococcus aureus [5] = test: Antimicrobial activity against Staphylococcus aureus ST239 incubated for 20 hrs by microdilution method; assay type: functional; conditions: CN79, 20 h; in short: as §1
Staphylococcus aureus [6] = test: Antimicrobial activity against CA-methicillin-resistant Staphylococcus aureus W4 ST338 incubated for 20 hrs by microdilution method; assay type: functional; conditions: W4 ST338, 20 h; in short: as §1
Staphylococcus aureus [7] = test: Antimicrobial activity against Staphylococcus aureus ATCC BAA43 incubated for 20 hrs by microdilution method; assay type: functional; conditions: ATCC BAA43, 20 h; in short: as §1
Staphylococcus aureus [8] = test: Antimicrobial activity against Staphylococcus aureus HA W235 ST5 incubated for 20 hrs by microdilution method; assay type: functional; conditions: HA W235 ST5, 20 h; in short: as §1
Staphylococcus aureus [9] = test: Antimicrobial activity against Staphylococcus aureus USA300/ST8 incubated for 20 hrs by microdilution method; conditions: USA300 ST8, 20 h
[10] = Therapeutic index, ratio of CC50 for human HaCaT cells to 1/2 times MIC for Staphylococcus aureus ATCC 25923; assay type: toxicity; conditions: read-out: TI
[11] = Cytotoxicity against human A549 cells assessed as reduction in cell viability after 48 to 72 hrs by MTT assay; assay type: cell-based
Staphylococcus aureus [12] = test: microbe, parasite or virus in culture; conditions: ATCC 25923, 20 h
Streptococcus agalactiae = test: Antimicrobial activity against Streptococcus agalactiae ATCC 12386 incubated for 20 hrs by microdilution method; assay type: functional; conditions: ATCC 12386, 20 h; in short: as §2
Staphylococcus aureus [13] = test: Antimicrobial activity against CA-methicillin-resistant Staphylococcus aureus W48 ST217 incubated for 20 hrs by microdilution method; conditions: W48 ST217, 20 h
Staphylococcus aureus [14] = test: Antimicrobial activity against Staphylococcus aureus HA W231 ST45 incubated for 20 hrs by microdilution method; assay type: functional; conditions: HA W231 ST45, 20 h; in short: as §1
Pseudomonas aeruginosa = test: Antimicrobial activity against Pseudomonas aeruginosa ATCC 27853 incubated for 20 hrs by microdilution method; assay type: functional; conditions: ATCC 27853, 20 h; in short: as §2
Enterococcus faecium = test: Antimicrobial activity against Enterococcus faecium ATCC 19433 incubated for 20 hrs by microdilution method; assay type: functional; conditions: ATCC 19433, 20 h; in short: as §2
[15] = microbe, parasite or virus in culture; conditions: Enterobacter cloacae, ATCC 13047, 20 h
[16] = test system: Staphylococcus epidermidis; test: Antimicrobial activity against Staphylococcus epidermidis ATCC 12228 incubated for 20 hrs by microdilution method; assay type: functional; conditions: ATCC 12228, 20 h; in short: as §2
[17] = Antimicrobial activity against Staphylococcus saprophyticus ATCC 15305 incubated for 20 hrs by microdilution method; assay type: functional, Staphylococcus saprophyticus subsp. saprophyticus; conditions: ATCC 15305, 20 h; in short: as §2
Staphylococcus aureus [18] = test: Antimicrobial activity against Staphylococcus aureus ATCC BAA44 incubated for 20 hrs by microdilution method; assay type: functional; conditions: ATCC BAA44, 20 h; in short: as §1
[19] = test system: Enterococcus casseliflavus; test: Antimicrobial activity against Enterococcus casseliflavus ATCC 25788 incubated for 20 hrs by microdilution method; assay type: functional; conditions: ATCC 25788, 20 h; in short: as §2
Staphylococcus aureus [20] = test: Antimicrobial activity against CA-methicillin-resistant Staphylococcus aureus W45 ST59 incubated for 20 hrs by microdilution method; conditions: W45 ST59, 20 h
Streptococcus pyogenes = test: Antimicrobial activity against Streptococcus pyogenes ATCC 19615 incubated for 20 hrs by microdilution method; assay type: functional; conditions: ATCC 19615, 20 h; in short: as §2
Staphylococcus aureus [21] = test: Antimicrobial activity against CA-methicillin-resistant Staphylococcus aureus W46 ST59 incubated for 20 hrs by microdilution method; conditions: W46 ST59, 20 h
Staphylococcus aureus [22] = test: microbe, parasite or virus in culture; conditions: ATCC 29213, 20 h

SMILES | MIC (Acinetobacter baumannii) [µg/mL] | inhibition (Bacillus subtilis) [%] | MIC (Streptococcus pneumoniae) [µg/mL] | MIC (Staphylococcus aureus [12]) [µg/mL] | MIC (Pseudomonas aeruginosa) [µg/mL] | MIC (Enterococcus faecium) [µg/mL] | MIC [15] [µg/mL] | MIC (Staphylococcus aureus [22]) [µg/mL] | selectivity ratio [3] | CC50 [4] [µM] | selectivity ratio [10] | CC50 [11] [µM] | MIC (Streptococcus agalactiae) [µg/mL] | MIC [17] [µg/mL] | MIC [19] [µg/mL] | also measured
C#Cc1cccc(NCc2cc([N+](=O)[O-])cc(Br)c2O)c1 | 256 (≈ 737 µM) | 99.6 | 32 (≈ 92.2 µM) | 2 (≈ 5.76 µM) | > 256 | 64 (≈ 184 µM) | > 256 | 2 (≈ 5.76 µM) | 27 | 72.2 | 25 | 79.1 | 32 (≈ 92.2 µM) | 16 (≈ 46.1 µM) | 64 (≈ 184 µM) | MIC (Staphylococcus aureus [1]): 2 µg/mL (≈ 5.76 µM); MIC (Staphylococcus aureus [2]): 4 µg/mL (≈ 11.5 µM); MIC (Staphylococcus aureus [5]): 4 µg/mL (≈ 11.5 µM); MIC (Staphylococcus aureus [6]): 2 µg/mL (≈ 5.76 µM); MIC (Staphylococcus aureus [7]): 2 µg/mL (≈ 5.76 µM); MIC (Staphylococcus aureus [8]): 2 µg/mL (≈ 5.76 µM); MIC (Staphylococcus aureus [9]): 4 µg/mL (≈ 11.5 µM); MIC (Staphylococcus aureus [13]): 2 µg/mL (≈ 5.76 µM); MIC (Staphylococcus aureus [14]): 2 µg/mL (≈ 5.76 µM); MIC [16]: 4 µg/mL (≈ 11.5 µM); MIC (Staphylococcus aureus [18]): 16 µg/mL (≈ 46.1 µM); MIC (Staphylococcus aureus [20]): 2 µg/mL (≈ 5.76 µM); MIC (Streptococcus pyogenes): 32 µg/mL (≈ 92.2 µM); MIC (Staphylococcus aureus [21]): 4 µg/mL (≈ 11.5 µM)
CN[C@H](CC(C)C)C(=O)N[C@H]1C(=O)N[C@@H](CC(N)=O)C(=O)N[C@H]2C(=O)N[C@H]3C(=O)N[C@H](C(=O)N[C@H](C(=O)O)c4cc(O)cc(O)c4-c4cc3ccc4O)[C@H](O)c3ccc(c(Cl)c3)Oc3cc2cc(c3O[C@@H]2O[C@H](CO)[C@@H](O)[C@H](O)[C@H]2O[C@H]2C[C@](C)(N)[C@H](O)[C@H](C)O2)Oc2ccc(cc2Cl)[C@H]1O [VANCOMYCIN] | > 256 | – | 0.5 (≈ 0.345 µM) | 1 to 2 (≈ 0.69 to 1.38 µM) | > 256 | – | > 256 | – | – | – | – | – | 0.5 (≈ 0.345 µM) | 1 (≈ 0.69 µM) | 4 (≈ 2.76 µM) | –
Cc1onc(-c2ccccc2)c1C(=O)N[C@@H]1C(=O)N2[C@@H]1SC(C)(C)[C@@H]2C(=O)O [OXACILLIN] | > 256 | – | 2 (≈ 4.98 µM) | 0.5 to 1 (≈ 1.25 to 2.49 µM) | > 256 | 16 (≈ 39.9 µM) | > 256 | 0.25 (≈ 0.623 µM) | – | – | – | – | 0.5 (≈ 1.25 µM) | 1 (≈ 2.49 µM) | 32 (≈ 79.7 µM) | MIC (Staphylococcus aureus [1]): 4 µg/mL (≈ 9.96 µM); MIC (Staphylococcus aureus [2]): 64 µg/mL (≈ 159 µM); MIC (Staphylococcus aureus [5]): > 256 µg/mL; MIC (Staphylococcus aureus [6]): 0.5 µg/mL (≈ 1.25 µM); MIC (Staphylococcus aureus [7]): > 256 µg/mL; MIC (Staphylococcus aureus [8]): > 256 µg/mL; MIC (Staphylococcus aureus [9]): 32 µg/mL (≈ 79.7 µM); MIC (Staphylococcus aureus [13]): 64 µg/mL (≈ 159 µM); MIC (Staphylococcus aureus [14]): 4 µg/mL (≈ 9.96 µM); MIC [16]: 0.25 µg/mL (≈ 0.623 µM); MIC (Staphylococcus aureus [18]): > 256 µg/mL; MIC (Staphylococcus aureus [20]): 8 µg/mL (≈ 19.9 µM); MIC (Streptococcus pyogenes): 0.0625 µg/mL (≈ 0.156 µM); MIC (Staphylococcus aureus [21]): 8 µg/mL (≈ 19.9 µM)
CC(C)(C)c1ccc(/N=C/c2cc([N+](=O)[O-])ccc2O)cc1 | > 256 | 38.8 | 128 (≈ 429 µM) | 4 (≈ 13.4 µM) | > 256 | > 256 | > 256 | 32 (≈ 107 µM) | – | – | – | – | – | – | – | –

Continued, in another order:

MIC (Acinetobacter baumannii) [µg/mL] | inhibition (Bacillus subtilis) [%] | MIC (Streptococcus pneumoniae) [µg/mL] | MIC (Staphylococcus aureus [12]) [µg/mL] | MIC (Pseudomonas aeruginosa) [µg/mL] | MIC (Enterococcus faecium) [µg/mL] | MIC [15] [µg/mL] | MIC (Staphylococcus aureus [22]) [µg/mL] | SMILES | selectivity ratio [3] | CC50 [4] [µM] | selectivity ratio [10] | CC50 [11] [µM] | MIC (Streptococcus agalactiae) [µg/mL] | MIC [17] [µg/mL] | MIC [19] [µg/mL] | also measured
> 256 | 50.6 | 256 (≈ 876 µM) | 2 (≈ 6.85 µM) | > 256 | 32 (≈ 110 µM) | > 256 | 4 (≈ 13.7 µM) | C#Cc1cccc(NCc2cc(Cl)cc(Cl)c2O)c1 | 33 | 108 | 32 | 112 | – | – | – | –
256 (≈ 925 µM) | 66.5 | 64 (≈ 231 µM) | 2 (≈ 7.23 µM) | > 256 | > 256 | > 256 | 16 (≈ 57.8 µM) | O=[N+]([O-])c1ccc(O)c(/C=N/c2cccc(Cl)c2)c1 | 76 | 250 | 69 | 274 | – | – | – | –
256 (≈ 925 µM) | 45.7 | 64 (≈ 231 µM) | 2 (≈ 7.23 µM) | > 256 | > 256 | > 256 | 16 (≈ 57.8 µM) | O=[N+]([O-])c1ccc(O)c(/C=N/c2ccccc2Cl)c1 | 119 | 347 | 96 | 432 | – | – | – | –
256 (≈ 1070 µM) | 28.1 | 256 (≈ 1070 µM) | 256 (≈ 1070 µM) | 256 (≈ 1070 µM) | > 256 | > 256 | > 256 | C#Cc1cccc(/N=C/c2cc(F)ccc2O)c1 | – | – | – | – | – | – | – | –
128 (≈ 438 µM) | 43.4 | 32 (≈ 109 µM) | 4 (≈ 13.7 µM) | > 256 | > 256 | > 256 | 16 (≈ 54.7 µM) | O=[N+]([O-])c1ccc(O)c(/C=N/c2cccc3ccccc23)c1 | – | – | – | – | – | – | – | –
256 (≈ 825 µM) | 68.9 | 16 (≈ 51.6 µM) | 8 (≈ 25.8 µM) | > 256 | 256 (≈ 825 µM) | > 256 | 16 (≈ 51.6 µM) | O=[N+]([O-])c1ccc(O)c(/C=N/c2ccc(C(F)(F)F)cc2)c1 | – | – | – | – | – | – | – | –
